Four compounds from ChEMBL document CHEMBL3091355, “Designing and synthesis of novel antimicrobial heterocyclic analogs of fatty acids” (2013) can be followed below.

Converted amounts (≈) assume the structure as drawn.

In general, MFC refers to the smallest concentration meeting the test's criterion for killing the fungus. Low values mean more potent killing, high ones less potent killing. What is called MIC90 is the lowest concentration that inhibits either 90% of growth or 90% of the strains tested, depending on the study. A high value points to lower susceptibility. The term MIC denotes the smallest concentration in the dilution series that meets the test's criterion for growth inhibition. Lower therefore signals a more susceptible organism.

Assay type in all cases: functional
In assay [1] the test system is Candida tropicalis. Nature of the assay: Fungicidal activity against Candida tropicalis clinical isolate by micro dilution method.
Assay [2] deals with Candida parapsilosis. The experiment in a line: Fungicidal activity against Candida parapsilosis clinical isolate by micro dilution method. Conditions: Lodderomyces parapsilosis.
In assay [3] the test system is Candida albicans. The experiment in a line: Antifungal activity against Candida albicans after 20 hrs by agar dilution method. A digest of the protocol: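 Clinical Candida isolates purified and subcultured on SC, SCC and PDA media before testing. Compounds were dissolved in DMSO as a stock, then diluted into solid PDA medium to final concentrations of 0.0312 to 256.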

Assay [4] concerns Candida parapsilosis. The experiment in a line: Antifungal activity against Candida parapsilosis clinical isolate after 20 hrs by agar dilution method. Conditions: Lodderomyces parapsilosis.
For assay [5], the system named is Candida tropicalis. The experiment in a line: Antifungal activity against Candida tropicalis after 20 hrs by agar dilution method.
Assay [6] has as its system Candida albicans. Nature of the assay: Fungicidal activity against Candida albicans clinical isolate by micro dilution method.
Assay [7] concerns Candida dubliniensis. Nature of the assay: Antifungal activity against Candida dubliniensis after 20 hrs by agar dilution method.
For assay [8], the system named is Candida parapsilosis. The experiment in a line: Antifungal activity against Candida parapsilosis after 20 hrs by agar dilution method. Conditions: Lodderomyces parapsilosis. In general terms: In agar dilution, organisms are placed on agar that contains the substance at set levels.
Assay [9] relates to Nakaseomyces glabratus. The experiment in a line: Fungicidal activity against Candida glabrata by micro dilution method.
The subject of assay [10] is Candida tropicalis. Nature of the assay: Fungicidal activity against Candida tropicalis by micro dilution method.
The test system of assay [11] is Candida albicans. The experiment in a line: Antifungal activity against Candida albicans clinical isolate after 20 hrs by agar dilution method.
Assay [12] deals with Candida parapsilosis. Nature of the assay: Fungicidal activity against Candida parapsilosis by micro dilution method. Conditions: Lodderomyces parapsilosis.
Assay [13] concerns Candida tropicalis. The experiment in a line: Antifungal activity against Candida tropicalis clinical isolate after 20 hrs by agar dilution method.
Assay [14] relates to Nakaseomyces glabratus. Nature of the assay: Antifungal activity against Candida glabrata after 20 hrs by agar dilution method.
In assay [15] the test system is Candida albicans. Nature of the assay: Fungicidal activity against Candida albicans by micro dilution method.
For assay [16], the system named is Candida dubliniensis. The experiment in a line: Fungicidal activity against Candida dubliniensis by micro dilution method.
Assay [17] relates to Pichia kudriavzevii. The experiment in a line: Fungicidal activity against Candida krusei by micro dilution method.
In assay [18] the test system is Pichia kudriavzevii. The experiment in a line: Antifungal activity against Candida krusei after 20 hrs by agar dilution method.
Assay [19] concerns Staphylococcus aureus. The experiment in a line: Bactericidal activity against Staphylococcus aureus after 18 to 24 hrs. Conditions: read-out: MBC99.9. The procedure, abridged:
(§1)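 MBC taken as the lowest concentration that killed the bacteria completely.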

The subject of assay [20] is Streptococcus pyogenes. The experiment in a line: Bactericidal activity against Streptococcus pyogenes clinical isolate after 18 to 24 hrs. Conditions: read-out: MBC99.9.
The subject of assay [21] is Klebsiella pneumoniae. Nature of the assay: Bactericidal activity against Klebsiella pneumoniae clinical isolate after 18 to 24 hrs. The conditions noted are these: read-out: MBC99.9.
Assay [22] deals with Pseudomonas aeruginosa. Nature of the assay: Bactericidal activity against Pseudomonas aeruginosa ATCC 27853 after 18 to 24 hrs. The conditions noted are these: read-out: MBC99.9. A digest of the protocol: as §1
The subject of assay [23] is Streptococcus pyogenes. Nature of the assay: Antibacterial activity against Streptococcus pyogenes clinical isolate after 24 hrs by broth micro dilution method.
Assay [24] has as its system Klebsiella pneumoniae. The experiment in a line: Antibacterial activity against Klebsiella pneumoniae clinical isolate after 24 hrs by disc diffusion method. On the technique in general: Agar diffusion results depend on both activity and mobility in agar.
Assay [25] deals with Escherichia coli. The experiment in a line: Antibacterial activity against Escherichia coli ATCC 25922 after 24 hrs by broth micro dilution method. The conditions noted are these: ATCC 25922, 24 h. A digest of the protocol:
(§2)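 MIC by broth microdilution; growth read visually and spectrophotometrically. MIC taken as the lowest concentration giving complete inhibition of bacterial growth.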

Assay [26] relates to Pseudomonas aeruginosa. The experiment in a line: Antibacterial activity against Pseudomonas aeruginosa ATCC 27853 after 24 hrs by broth micro dilution method. Conditions: ATCC 27853, 24 h. A digest of the protocol:
as §2

Assay [27] has as its system Pseudomonas aeruginosa. Nature of the assay: Antibacterial activity against Pseudomonas aeruginosa ATCC 27853 after 24 hrs by disc diffusion method. The procedure, abridged:
(§3)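 Disk diffusion on agar; activity measured as the halo zone of inhibition around the disk.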

Assay [28] concerns Staphylococcus aureus. Nature of the assay: Antibacterial activity against Staphylococcus aureus after 24 hrs by disc diffusion method. The procedure, abridged: as §3
The test system of assay [29] is Escherichia coli. Nature of the assay: Bactericidal activity against Escherichia coli ATCC 25922 after 18 to 24 hrs. Conditions: read-out: MBC99.9. The procedure, abridged:
as §1

Assay [30] concerns Klebsiella pneumoniae. Nature of the assay: Antibacterial activity against Klebsiella pneumoniae clinical isolate after 24 hrs by broth micro dilution method.
Assay [31] relates to Escherichia coli. Nature of the assay: Antibacterial activity against Escherichia coli ATCC 25922 after 24 hrs by disc diffusion method. The procedure, abridged:
as §3

In assay [32] the test system is Staphylococcus aureus. The experiment in a line: Antibacterial activity against Staphylococcus aureus after 24 hrs by broth micro dilution method. A digest of the protocol:
as §2

Assay [33] relates to Streptococcus pyogenes. The experiment in a line: Antibacterial activity against Streptococcus pyogenes clinical isolate after 24 hrs by disc diffusion method.

As for `OC(Cn1cncn1)(Cn1cncn1)c1ccc(F)cc1F` [FLUCONAZOLE], the MFC is 256 µg/mL (≈ 836 µM) against Candida tropicalis [1]; 1 µg/mL (≈ 3.27 µM) against Candida parapsilosis [2]; greater than 256 µg/mL in the assay on Candida albicans [6]; 128 µg/mL (≈ 418 µM) against Nakaseomyces glabratus [9]; 256 µg/mL (≈ 836 µM) in the assay with Candida tropicalis [10]; 32 µg/mL (≈ 104 µM) against Candida parapsilosis [12]. Also, the minimum fungicidal concentration (MFC) against Candida albicans [15], against Candida dubliniensis [16] and in the assay on Pichia kudriavzevii [17] was greater than 256 µg/mL in each case. The MIC90 is greater than 256 µg/mL with Candida albicans [3]; 0.5 µg/mL (≈ 1.63 µM) against Candida parapsilosis [4]; 32 µg/mL (≈ 104 µM) against Candida tropicalis [5]; 2 µg/mL (≈ 6.53 µM) against Candida dubliniensis [7]; 4 µg/mL (≈ 13.1 µM) against Candida parapsilosis [8]; 8 µg/mL (≈ 26.1 µM) with Candida albicans [11]. For the same compound, the results for the MIC90 against Candida tropicalis [13], in the assay on Nakaseomyces glabratus [14] and in the assay with Pichia kudriavzevii [18] were 16 µg/mL (≈ 52.2 µM), 8 µg/mL (≈ 26.1 µM) and 32 µg/mL (≈ 104 µM), respectively.
For the compound `CCCC1=NOC(CCCCCCCCC(=O)OC)C1` (stereo unspecified), the MBC in the assay on Staphylococcus aureus [19] was greater than 100 µg/mL; with Streptococcus pyogenes [20], 100 µg/mL (≈ 353 µM); in the assay with Klebsiella pneumoniae [21] it was greater than 100 µg/mL; with Pseudomonas aeruginosa [22], greater than 100 µg/mL; in the assay on Escherichia coli [29] it was greater than 100 µg/mL. In addition, the minimum fungicidal concentration (MFC) against Candida tropicalis [1] was 128 µg/mL (≈ 452 µM); in the assay with Candida parapsilosis [2], greater than 256 µg/mL; in the assay with Candida albicans [6], 128 µg/mL (≈ 452 µM); in the assay on Nakaseomyces glabratus [9], greater than 256 µg/mL; against Candida tropicalis [10] it was greater than 256 µg/mL; with Candida parapsilosis [12], greater than 256 µg/mL. In addition, the MFC in the assay on Candida albicans [15], with Candida dubliniensis [16] and against Pichia kudriavzevii [17] was greater than 256 µg/mL each time. Also, the MIC90 against Candida albicans [3], against Candida parapsilosis [4], against Candida tropicalis [5], against Candida dubliniensis [7], in the assay with Candida parapsilosis [8] and against Candida albicans [11] was greater than 256 µg/mL throughout. Also, the MIC90 against Candida tropicalis [13], in the assay on Nakaseomyces glabratus [14] and against Pichia kudriavzevii [18] was greater than 256 µg/mL throughout. For the same compound, the MIC against Streptococcus pyogenes [23] is 50 µg/mL (≈ 176 µM); against Escherichia coli [25] it was 100 µg/mL (≈ 353 µM); with Pseudomonas aeruginosa [26], 100 µg/mL (≈ 353 µM); in the assay with Klebsiella pneumoniae [30], 100 µg/mL (≈ 353 µM); in the assay on Staphylococcus aureus [32] it was 50 µg/mL (≈ 176 µM). Moreover, the “diameter of the inhibition zone (DIZ)” value is listed as 17.1 mm with Klebsiella pneumoniae [24]; 30.1 mm in the assay with Pseudomonas aeruginosa [27]; 18.1 mm in the assay with Staphylococcus aureus [28]; 25.1 mm in the assay with Escherichia coli [31]; 20.2 mm with Streptococcus pyogenes [33].
With `CCC(C)n1ncn(-c2ccc(N3CCN(c4ccc(OCC5COC(Cn6cncn6)(c6ccc(Cl)cc6Cl)O5)cc4)CC3)cc2)c1=O` (stereo unspecified) [ITRACONAZOLE], the MFC against Candida tropicalis [1] is greater than 256 µg/mL; in the assay on Candida albicans [6], greater than 256 µg/mL; with Nakaseomyces glabratus [9], greater than 256 µg/mL; with Candida tropicalis [10], greater than 256 µg/mL; against Candida parapsilosis [12], 0.5 µg/mL (≈ 0.709 µM); against Candida albicans [15] it was greater than 256 µg/mL. Moreover, the MFC in the assay with Candida dubliniensis [16] was greater than 256 µg/mL; with Pichia kudriavzevii [17] it was 0.12 µg/mL (≈ 0.17 µM). The MIC90 was greater than 256 µg/mL against Candida albicans [3]; 0.25 µg/mL (≈ 0.354 µM) against Candida parapsilosis [4]; greater than 256 µg/mL in the assay on Candida tropicalis [5]; greater than 256 µg/mL with Candida dubliniensis [7]; 0.6 µg/mL (≈ 0.85 µM) with Candida parapsilosis [8]; 0.12 µg/mL (≈ 0.17 µM) in the assay on Candida albicans [11]. Moreover, the values for the MIC90 against Candida tropicalis [13], in the assay on Nakaseomyces glabratus [14] and with Pichia kudriavzevii [18] were 1 µg/mL (≈ 1.42 µM), 0.12 µg/mL (≈ 0.17 µM) and 0.6 µg/mL (≈ 0.85 µM), respectively.
Turning to `O=C(O)c1cn(C2CC2)c2cc(N3CCNCC3)c(F)cc2c1=O` [CIPROFLOXACIN], the “diameter of the inhibition zone (DIZ)” value with Pseudomonas aeruginosa [27] stood at 32 mm; in the assay with Staphylococcus aureus [28], 22 mm; in the assay with Escherichia coli [31], 27 mm.
